Screening data deposited in PubChem by Broad Institute.
Sampled rows, rich in hits. Any-hit rate of the full collection: about 3%.
rRNA inh HTS: reduced GFP signal of wild-type E. coli, primary screen, bacterial rRNA inhibitor project, GFP/RFP fluorescence, OD600, single point. GFP signal change (wild-type ribosome), % (concentration not given with the values). E. coli WT GFP vs humanized-ribosome RFP mutants, 24 h; stronger effect = lower value; DMSO median 0, no signal -100. AID 720706, 2013. hit rate 1.6% among 350,000;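 active = significant combined selectivity score with lowered wild-type GFP, culture density cut under 30%, mutant RFP and density less affected; inactive = any of these conditions unmet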
SIRT5 block: SIRT5 desuccinylase inhibitors, primary screen, biochemical, fluorescence imaging, single point, set 5 | Purified SirT5, succinyl-peptide AMC, trypsin-coupled fluorescence | hit rate 1.1% among 330,000 | NAD-dependent protein deacylase sirtuin-5, mitochondrial (Homo sapiens), Q9NXA8 | inhibition, % at 15 µM; in the data active = inhibition above about 15%
Target sequence (Q9NXA8 whole entry, looked up): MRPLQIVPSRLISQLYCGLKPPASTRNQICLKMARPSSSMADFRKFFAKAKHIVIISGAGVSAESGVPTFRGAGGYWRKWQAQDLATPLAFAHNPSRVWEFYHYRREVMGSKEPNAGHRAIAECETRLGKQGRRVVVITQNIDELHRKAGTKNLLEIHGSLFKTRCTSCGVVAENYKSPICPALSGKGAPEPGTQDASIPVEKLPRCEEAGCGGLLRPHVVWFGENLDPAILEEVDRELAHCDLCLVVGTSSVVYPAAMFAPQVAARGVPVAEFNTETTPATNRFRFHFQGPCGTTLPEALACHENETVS
Cneo AK release: Cryptococcus neoformans cell lysis inducers, primary screen, AK release luminescence, single concentration; lysis activity, % at 15 µM; hit rate 0.2% among 360,000; C. neoformans lysis, adenylate kinase release luminescence, 4 h; normalised: neutral wells 0, clomiphene wells 100;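 active = mean lysis activity across replicates of at least 80%, whatever share of replicates individually reach that level; inactive = mean lysis activity below 80%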
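Material – Cryptococcus neoformans yeast cells · Quantity – 5 × 10^6 yeast cells/mL · Buffer or medium – YPD medium · Compound – single dose · Timing – 4 h static compound exposure, 37 °C, read 1 h post-reagent · Signal – adenylate kinase release luminescence · Read-out basis – lysis from increased AK signal · Benchmarks – Clomiphene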
PGC1a acetyl inh: inhibitors of PGC1a acetylation signal, primary screen, cell-based, U2OS, AlphaScreen, inhibitor mode. hit rate 0.17% among 350,000. AlphaScreen anti-acetyl-lysine; with virally co-expressed GCN5 acetyltransferase. inhibition, % at 15.6 µM. AID 651687, 2012;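 active = every replicate shows inhibition of at least 40%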;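 also: 0% = neutral control wells and 100% = positive control wells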
S100A4 MyoIIA: inhibitors of S100A4-myosin IIA peptide binding, primary screen, biochemical, fluorescence polarization, TAMRA-MyoIIA peptide | Protein S100-A4 (Homo sapiens), P26447 | inhibition, % at 10.7 µM | hit rate 0.14% among 360,000;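 active = mean inhibition of at least 70% across replicates, with every replicate also reaching that level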
Target sequence (P26447 whole entry, looked up): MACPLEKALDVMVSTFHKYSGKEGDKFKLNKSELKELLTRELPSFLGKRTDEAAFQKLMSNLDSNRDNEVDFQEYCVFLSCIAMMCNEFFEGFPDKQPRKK
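Test system – S100A4 monomer (human) · Compound – single-point compound testing · Schedule – 5 min incubation before reading · Probe or stimulus – TAMRA-labelled myosin IIA heavy-chain peptide probe, 5 nM · Benchmarks – neutral control DMSO, positive control TFP · Medium – Calcium-containing HEPES buffer, pH 7.2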
C2C12 statin: suppressors of statin myotoxicity in C2C12 myotubes, primary screen, cell-based, single point, plate reader; rescue of ATP level, % at 7.49 µM; hit rate 0.78% among 330,000; C2C12 myotubes + simvastatin, ATP luminescence, 48 h; scaled: DMSO 0, geranylgeraniol control 100;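 active = mean ATP rescue above about 67%, or every replicate alone reaching that limit, limit read from the data, passing the limit was not always enough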;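 also: myotubes were challenged with 10 µM simvastatin during compound exposure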
Active calls of the source: *; . = no result given.

SMILES	rRNA inh HTS	SIRT5 block	Cneo AK release	PGC1a acetyl inh	S100A4 MyoIIA	C2C12 statin
COc1cccc(CNC(=S)Nc2cc(C)ccc2C)c1	-25.9*	-0.1	4.5	14.7	5.1	-5.5
Cc1ccc(S(=O)(=O)N(C)C[C@@H]2Oc3ccc(NC(=O)Nc4cccc5ccccc45)cc3CC(=O)N([C@@H](C)CO)C[C@@H]2C)cc1	6.7	-2.2	1.4	9.3	3.0	-10.6
CC1(CCc2ccccc2)NC(=O)N(CC(=O)Nc2ccc(S(N)(=O)=O)cc2)C1=O (stereo not drawn)	7.5	-3.2	.	8.4	-0.2	.
CCOC(=O)c1nnc(-c2ccc(C)cc2)nc1Sc1ccc(Cl)cc1	.	.	-2.2	10.1	.	109.2*
COC(=O)[C@]1(C)N[C@H](CN(C)C(=O)c2ccccc2)[C@@H]2C(=O)N(C)C(=O)[C@@H]21	1.4	33.5*	0.7	3.9	0.9	8.1
C[C@H]1CN([C@@H](C)CO)S(=O)(=O)c2ccc(C#Cc3ccncc3)cc2O[C@H]1CN(C)S(=O)(=O)c1ccccc1	-4.7	2.4	0.5	3.9	-8.1	-28.4
O=C(C[C@@H]1C=C[C@H](NC(=O)c2ccccc2)[C@H](CO)O1)NCCc1ccncc1	-1.2	-0.2	-2.8	6.6	-3.5	24.4
Cc1ccc2c(c1)C(=O)C(=O)N2CCOc1ccccc1	-23.0*	-5.2	0.1	-4.6	-2.2	-2.9
O=C1OC(c2ccc3ccccc3c2O)(c2ccc3ccccc3c2O)c2ccccc21	-41.3*	1.3	-0.6	-24.0	-7.3	5.5
Cc1ccccc1C(=O)Nc1nnc(-c2ccncc2)o1	-33.3*	-4.9	.	9.3	5.1	.
O=C(Cc1cccnc1)N[C@H]1CC[C@@H](CCNS(=O)(=O)c2ccccc2Cl)O[C@H]1CO	0.2	1.1	-4.7	-0.5	-5.9	3.2
CCOC(=O)Nc1sc2c(c1C(N)=O)CCC(C)C2 (stereo not drawn)	.	.	.	-6.2	.	0.6
CCOc1cc(CNCc2cccs2)cc(Br)c1OC	.	.	2.7	-12.9	.	97.1*
C[C@H]1CN([C@@H](C)CO)C(=O)Cc2cc(NC(=O)CCCCCC(=O)Nc3ccccc3N)ccc2O[C@H]1CN(C)Cc1ccc(C(F)(F)F)cc1	-4.4	4.0	2.1	0.5	-4.8	110.9*
CN(C)CCCNC(=O)C[C@@H]1CC[C@H]2[C@@H](COC[C@@H](O)CN2Cc2ccc(Cl)c(Cl)c2)O1	-7.7	4.2	-6.3	1.9	137.5*	-4.7
O=C(CSc1nnnn1-c1ccccc1)NC(=O)NCc1ccco1	.	.	-0.9	-5.1	.	95.0*
O=C(N[C@H]1CC[C@@H](CCNS(=O)(=O)c2ccc(F)cc2)O[C@H]1CO)C1CCC1	-0.8	-4.7	-0.2	-0.3	0.4	4.6
CCCNC(=O)N[C@@H]1CC[C@H](CCn2cc(C3CCCCC3)nn2)O[C@H]1CO	2.8	-0.3	-1.2	-3.2	-1.2	0.2
C[C@H]1CN([C@@H](C)CO)C(=O)Cc2cc(NC(=O)Nc3ccc4c(c3)OCO4)ccc2O[C@H]1CN(C)CC1CCCCC1	-0.2	10.2	-4.0	4.7	2.4	-42.8
CCOc1ccc(/C=C2\SC(=S)N(CCC(=O)O)C2=O)cc1	-27.4*	-5.3	.	8.1	-4.1	.
O=C(NC(=S)N1CCN(C/C=C/c2ccccc2)CC1)c1ccc(Cl)nc1	-49.0*	-0.5	5.2	3.2	-2.1	-17.5
CO[C@@H](CN(C)C(=O)c1ccccc1F)[C@@H](C)CN([C@H](C)CO)S(=O)(=O)c1ccccc1	-1.0	-2.7	-7.2	-8.8	13.3	-2.1
COc1ccc(NC(=O)N(C)C[C@@H]2Oc3c(NS(=O)(=O)c4ccccc4)cccc3C(=O)N([C@H](C)CO)C[C@H]2C)cc1	0.1	.	.	-21.7	.	10.3
O=Cc1c(-c2ccc(Cl)cc2)oc2ccc(O)cc12	-30.2*	-3.5	-2.5	8.4	0.5	16.3
C[C@@H]1CN([C@H](C)CO)C(=O)c2ccccc2-c2ccccc2CO[C@H]1CN(C)S(=O)(=O)c1cccc(C#N)c1	0.6	4.3	95.3*	-0.1	1.1	.
SMILES	rRNA inh HTS	SIRT5 block	Cneo AK release	PGC1a acetyl inh	S100A4 MyoIIA	C2C12 statin
COc1ccc(S(=O)(=O)Nc2ccc3c(c2)CC(=O)N([C@@H](C)CO)C[C@@H](C)[C@H](CN(C)Cc2ccc(C(F)(F)F)cc2)O3)cc1	0.6	23.8*	8.7	-9.3	-20.0	75.6*
CCC(=O)Nc1ccc2c(c1)OC[C@@H](C)N(Cc1cccnc1)C[C@@H](C)[C@@H](OC)CN(C)C2=O	0.1	-0.3	3.7	-1.8	5.5	-5.5
c1ccc2c(CN3CCCCC3)csc2c1	.	15.1*	.	0.8	-4.1	.
C[C@H]1CN([C@@H](C)CO)C(=O)c2cc(-c3ccc(C#N)cc3)cnc2O[C@@H]1CN(C)C(=O)Nc1ccc(C(F)(F)F)cc1	-16.7	19.4*	0.7	17.3	51.0	-3.4
C[C@H]1CN([C@@H](C)CO)S(=O)(=O)c2ccc(C#CCN(C)C)cc2O[C@H]1CN(C)C(=O)CC1CC1	4.5	10.4	0.1	4.0	-1.9	7.7
CCc1nn2c(N)c(/C=C3\C=Nc4ccccc43)c(=O)nc2s1	3.5	0.8	0.8	-1.9	6.1	7.6
CC(=O)c1c(C)[nH]c(C(=O)COC(=O)c2cc(S(=O)(=O)N(C)c3ccccc3)ccc2Cl)c1C	-27.8*	-5.0	.	.	0.5	.
CC(C)OC(=O)N(C)C[C@@H]1OCc2cn(nn2)CCCC(=O)N([C@H](C)CO)C[C@H]1C	.	26.6*	0.6	4.7	-3.8	4.7
COc1ccc2ccccc2c1C1CC(=O)N2CN(Cc3ccco3)CSC2=C1C#N (stereo not drawn)	6.4	0.8	0.7	.	-6.3	6.4
CCC(C)(C)NC(=O)CN(C(=O)CNS(=O)(=O)c1ccccc1)c1ccccc1	.	.	4.1	-12.1	.	100.7*
C[C@H](CO)N1C[C@H](C)[C@@H](CN(C)CC2CC2)Oc2c(NC(=O)CCCCCC(=O)Nc3ccccc3N)cccc2C1=O	-0.3	.	.	.	.	.
O=C(/C=C/C(=O)N1CCc2ccccc2C1)N1CCc2ccccc2C1	-21.9*	-2.8	.	.	-2.5	.
O=c1[nH]c(Cc2ccccc2)nc2scc(-c3ccccc3)c12	.	.	-3.8	7.7	.	1.1
Cc1nn(CC(=O)c2ccccc2Cl)c(C)c1[N+](=O)[O-]	-5.3	-1.4	.	-1.0	-5.7	.
Cc1ccc(S(=O)(=O)Nc2ccc3c(c2)C(=O)N([C@@H](C)CO)C[C@@H](C)[C@@H](CN(C)S(=O)(=O)c2ccc(Cl)cc2)O3)cc1	-2.6	19.8*	.	-6.7	-0.3	.
